Data taken from ChEMBL document CHEMBL1671664 (2009).
Values after ≈ are worked out from the molar mass of the structure shown. Active and inactive are the calls of the source. The rule behind the calls is not given here.

How the values were obtained:
Salmonella typhimurium [1] = experiment: Antimicrobial activity against qnrS-positive Salmonella enterica serovar Typhimurium isolate s2425 harboring wild type ParC gene by agar dilution method; format: functional, Salmonella enterica subsp. enterica serovar Typhimurium
[2] = Antimicrobial activity against qnrS-positive Salmonella enterica serovar Corvallis isolate s2052 harboring ParC QRDR mutant gene by agar dilution method; format: functional, Salmonella enterica subsp. enterica serovar Corvallis
Salmonella typhimurium [3] = experiment: Antimicrobial activity against Salmonella enterica serovar Typhimurium isolate s2878 harboring wild type ParC gene by agar dilution method; format: functional, Salmonella enterica subsp. enterica serovar Typhimurium
[4] = Antimicrobial activity against qnrS-positive Salmonella enterica serovar Stanley isolate s2018 harboring ParC QRDR mutant gene by agar dilution method; format: functional, Salmonella enterica subsp. enterica serovar Stanley
[5] = Antimicrobial activity against Salmonella enterica serovar Corvallis isolate s2064 harboring ParC QRDR mutant gene by agar dilution method; format: functional, Salmonella enterica subsp. enterica serovar Corvallis
Salmonella typhimurium [6] = experiment: Antimicrobial activity against qnrS-positive Salmonella enterica serovar Typhimurium isolate s2705 harboring wild type ParC gene by agar dilution method; format: functional, Salmonella enterica subsp. enterica serovar Typhimurium
[7] = Antimicrobial activity against Salmonella enterica serovar Braenderup isolate s2906 harboring ParC QRDR mutant gene by agar dilution method; format: functional, Salmonella enterica subsp. enterica serovar Braenderup
[8] = system: Salmonella enterica subsp. enterica serovar Montevideo; experiment: Drug uptake in qnrS-positive Salmonella enterica serovar Montevideo isolate s2209 harboring ParC QRDR mutant gene in presence of CCCP; format: functional
Procedure, shortened: (§1)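 Cell suspensions preincubated with 100 μM CCCP before substrate addition. Ciprofloxacin accumulation read by fluorescence (ex 311/em 447 nm), Hoechst 33342 by fluorescence (ex 355/[…]), at 10 min. Expressed relative to S. Typhimurium SL1344. Differences tested by Student t test (P < 0.05).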

[9] = Antimicrobial activity against qnrA-positive Salmonella enterica serovar Mbandaka isolate s2093 harboring ParC QRDR mutant gene by agar dilution method; format: functional, Salmonella enterica subsp. enterica serovar Mbandaka
[10] = Antimicrobial activity against qnrS-positive Salmonella enterica serovar Montevideo isolate s2209 harboring ParC QRDR mutant gene by agar dilution method; format: functional, Salmonella enterica subsp. enterica serovar Montevideo
Salmonella typhimurium [11] = experiment: Antimicrobial activity against Salmonella enterica serovar Typhimurium isolate SL1344 harboring wild type ParC gene by agar dilution method; format: functional, Salmonella enterica subsp. enterica serovar Typhimurium
[12] = Antimicrobial activity against Salmonella enterica serovar Montevideo isolate s2317 harboring ParC QRDR mutant gene by agar dilution method; format: functional, Salmonella enterica subsp. enterica serovar Montevideo
[13] = system: Salmonella enterica subsp. enterica serovar Mbandaka; experiment: Drug uptake in qnrA-positive Salmonella enterica serovar Mbandaka isolate s2093 harboring ParC QRDR mutant gene in presence of CCCP; format: functional; procedure, shortened: as §1
[14] = Antimicrobial activity against Salmonella enterica serovar Mbandaka isolate s2159 harboring ParC QRDR mutant gene by agar dilution method; format: functional, Salmonella enterica subsp. enterica serovar Mbandaka
[15] = Antimicrobial activity against qnrS-positive Salmonella enterica serovar Corvallis isolate s2017 harboring ParC QRDR mutant gene by agar dilution method; format: functional, Salmonella enterica subsp. enterica serovar Corvallis
[16] = Antimicrobial activity against qnrS-positive Salmonella enterica serovar Braenderup isolate s2856 harboring ParC QRDR mutant gene by agar dilution method; format: functional, Salmonella enterica subsp. enterica serovar Braenderup
[17] = Antimicrobial activity against qnrS-positive Salmonella enterica serovar Virginia isolate s2219 harboring ParC QRDR mutant gene by agar dilution method; format: functional, Salmonella enterica subsp. enterica serovar Virginia
[18] = Antimicrobial activity against qnrS-positive Salmonella enterica serovar Montevideo isolate s2944 harboring ParC QRDR mutant gene by agar dilution method; format: functional, Salmonella enterica subsp. enterica serovar Montevideo
[19] = Antimicrobial activity against Salmonella enterica serovar Stanley isolate s2043 harboring ParC QRDR mutant gene by agar dilution method; format: functional, Salmonella enterica subsp. enterica serovar Stanley
Escherichia coli [20] = experiment: Antimicrobial activity against Escherichia coli DH5[alpha] transformed with Salmonella enterica serovar Montevideo isolate s2944 plasmid encoded qnrS and Parc QRDR Thre57Ser mutant gene by agar dilution method; format: functional
Procedure, shortened: (§2)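 E. coli DH5α transformed by electroporation with qnr-carrying plasmid DNA from donor Salmonella isolates; transformants selected on LB agar with 0.03 μg/ml ciprofloxacin, qnr confirmed by multiplex PCR. MICs to ciprofloxacin and nalidixic acid by agar dilution.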

Escherichia coli [21] = experiment: Antimicrobial activity against Escherichia coli DH5[alpha] transformed with Salmonella enterica serovar Typhimurium isolate s2705 plasmid encoded qnrS and Parc gene by agar dilution method; format: functional; procedure, shortened: as §2
Escherichia coli [22] = experiment: Antimicrobial activity against Escherichia coli DH5[alpha] transformed with Salmonella enterica serovar Corvallis isolate s2052 plasmid encoded qnrS and Parc QRDR Thre57Ser mutant gene by agar dilution method; format: functional; procedure, shortened: as §2
Escherichia coli [23] = experiment: Antimicrobial activity against Escherichia coli DH5[alpha] transformed with Salmonella enterica serovar Montevideo isolate s2209 plasmid encoded qnrS and Parc QRDR Thre57Ser mutant gene by agar dilution method; format: functional; procedure, shortened: as §2
Escherichia coli [24] = experiment: Antimicrobial activity against Escherichia coli DH5[alpha] transformed with Salmonella enterica serovar Typhimurium isolate s2425 plasmid encoded qnrS and Parc gene by agar dilution method; format: functional; procedure, shortened: as §2
Escherichia coli [25] = experiment: Antimicrobial activity against Escherichia coli DH5[alpha] transformed with Salmonella enterica serovar Virginia isolate s2219 plasmid encoded qnrS and Parc QRDR Thre57Ser mutant gene by agar dilution method; format: functional; procedure, shortened: as §2
Escherichia coli [26] = experiment: Antimicrobial activity against Escherichia coli DH5[alpha] transformed with Salmonella enterica serovar Corvallis isolate s2017 plasmid encoded qnrS and Parc QRDR Thre57Ser mutant gene by agar dilution method; format: functional; procedure, shortened: as §2

O=C(O)c1cn(C2CC2)c2cc(N3CCNCC3)c(F)cc2c1=O [CIPROFLOXACIN]
MIC (Salmonella typhimurium [1]): 0.5 µg/mL (≈ 1.51 µM) | MIC [2]: 0.5 µg/mL (≈ 1.51 µM) | MIC (Salmonella typhimurium [3]): 0.03 µg/mL (≈ 0.0905 µM) | MIC [4]: 0.5 µg/mL (≈ 1.51 µM) | MIC [5]: 0.015 µg/mL (≈ 0.0453 µM) | MIC (Salmonella typhimurium [6]): 0.5 µg/mL (≈ 1.51 µM) | MIC [7]: 0.015 µg/mL (≈ 0.0453 µM) | Drug uptake [8]: inactive | MIC [9]: 4 µg/mL (≈ 12.1 µM) | MIC [10]: 0.5 µg/mL (≈ 1.51 µM) | MIC (Salmonella typhimurium [11]): 0.06 µg/mL (≈ 0.181 µM) | MIC [12]: 0.015 µg/mL (≈ 0.0453 µM) | Drug uptake [13]: inactive | MIC [14]: 0.008 µg/mL (≈ 0.0241 µM) | MIC [15]: 0.25 µg/mL (≈ 0.754 µM) | MIC [16]: 0.5 µg/mL (≈ 1.51 µM) | MIC [17]: 0.5 µg/mL (≈ 1.51 µM) | MIC [18]: 0.5 µg/mL (≈ 1.51 µM) | MIC [19]: 0.015 µg/mL (≈ 0.0453 µM)

C[C@H]1COc2c(N3CCN(C)CC3)c(F)cc3c(=O)c(C(=O)O)cn1c23.C[C@H]1COc2c(N3CCN(C)CC3)c(F)cc3c(=O)c(C(=O)O)cn1c23.O [LEVOFLOXACIN]
MIC (Salmonella typhimurium [1]): 1 µg/mL | MIC [2]: 0.5 µg/mL | MIC [4]: 1 µg/mL | MIC [5]: 0.06 µg/mL | MIC (Salmonella typhimurium [6]): 1 µg/mL | MIC [9]: 1 µg/mL | MIC [10]: 1 µg/mL | MIC [12]: 0.06 µg/mL | MIC [14]: 0.06 µg/mL | MIC [15]: 1 µg/mL | MIC [16]: 1 µg/mL | MIC [17]: 1 µg/mL | MIC [18]: 1 µg/mL | MIC [19]: 0.06 µg/mL

COc1c(N2C[C@@H]3CCCN[C@@H]3C2)c(F)cc2c(=O)c(C(=O)O)cn(C3CC3)c12 [MOXIFLOXACIN]
MIC [2]: 2 µg/mL (≈ 4.98 µM) | MIC [5]: 0.06 µg/mL (≈ 0.149 µM) | MIC [9]: 0.5 µg/mL (≈ 1.25 µM) | MIC [12]: 0.06 µg/mL (≈ 0.149 µM) | MIC [14]: 0.125 µg/mL (≈ 0.311 µM) | MIC [19]: 0.06 µg/mL (≈ 0.149 µM)

CCn1cc(C(=O)O)c(=O)c2ccc(C)nc21 [NALIDIXIC ACID]
MIC (Salmonella typhimurium [1]): 16 µg/mL (≈ 68.9 µM) | MIC [2]: 16 µg/mL (≈ 68.9 µM) | MIC (Salmonella typhimurium [3]): 16 µg/mL (≈ 68.9 µM) | MIC [4]: 16 µg/mL (≈ 68.9 µM) | MIC [5]: 4 µg/mL (≈ 17.2 µM) | MIC (Salmonella typhimurium [6]): 16 µg/mL (≈ 68.9 µM) | MIC [7]: 4 µg/mL (≈ 17.2 µM) | MIC (Escherichia coli [20]): 8 µg/mL (≈ 34.4 µM) | MIC [9]: 16 µg/mL (≈ 68.9 µM) | MIC [10]: 32 µg/mL (≈ 138 µM) | MIC (Salmonella typhimurium [11]): 4 µg/mL (≈ 17.2 µM) | MIC [12]: 4 µg/mL (≈ 17.2 µM) | MIC (Escherichia coli [21]): 8 µg/mL (≈ 34.4 µM) | MIC [14]: 4 µg/mL (≈ 17.2 µM) | MIC (Escherichia coli [22]): 8 µg/mL (≈ 34.4 µM) | MIC (Escherichia coli [23]): 8 µg/mL (≈ 34.4 µM) | MIC [15]: 16 µg/mL (≈ 68.9 µM) | MIC [16]: 16 µg/mL (≈ 68.9 µM) | MIC (Escherichia coli [24]): 8 µg/mL (≈ 34.4 µM) | MIC [17]: 32 µg/mL (≈ 138 µM) | MIC [18]: 16 µg/mL (≈ 68.9 µM) | MIC [19]: 4 µg/mL (≈ 17.2 µM) | MIC (Escherichia coli [25]): 8 µg/mL (≈ 34.4 µM) | MIC (Escherichia coli [26]): 8 µg/mL (≈ 34.4 µM)

CCn1cc(C(=O)O)c(=O)c2cc(F)c(N3CCNCC3)cc21 [NORFLOXACIN]
MIC (Salmonella typhimurium [1]): 2 µg/mL (≈ 6.26 µM) | MIC [2]: 1 µg/mL (≈ 3.13 µM) | MIC [4]: 2 µg/mL (≈ 6.26 µM) | MIC [5]: 0.06 µg/mL (≈ 0.188 µM) | MIC (Salmonella typhimurium [6]): 2 µg/mL (≈ 6.26 µM) | MIC [9]: 16 µg/mL (≈ 50.1 µM) | MIC [10]: 2 µg/mL (≈ 6.26 µM) | MIC [12]: 0.125 µg/mL (≈ 0.391 µM) | MIC [14]: 0.125 µg/mL (≈ 0.391 µM) | MIC [15]: 2 µg/mL (≈ 6.26 µM) | MIC [16]: 2 µg/mL (≈ 6.26 µM) | MIC [17]: 2 µg/mL (≈ 6.26 µM) | MIC [18]: 2 µg/mL (≈ 6.26 µM) | MIC [19]: 0.125 µg/mL (≈ 0.391 µM)

CC1COc2c(N3CCN(C)CC3)c(F)cc3c(=O)c(C(=O)O)cn1c23 (stereo unspecified) [OFLOXACIN]
MIC (Salmonella typhimurium [1]): 2 µg/mL (≈ 5.53 µM) | MIC [2]: 1 µg/mL (≈ 2.77 µM) | MIC [4]: 2 µg/mL (≈ 5.53 µM) | MIC [5]: 0.03 µg/mL (≈ 0.083 µM) | MIC (Salmonella typhimurium [6]): 2 µg/mL (≈ 5.53 µM) | MIC [9]: 1 µg/mL (≈ 2.77 µM) | MIC [10]: 2 µg/mL (≈ 5.53 µM) | MIC [12]: 0.125 µg/mL (≈ 0.346 µM) | MIC [14]: 0.125 µg/mL (≈ 0.346 µM) | MIC [15]: 2 µg/mL (≈ 5.53 µM) | MIC [16]: 2 µg/mL (≈ 5.53 µM) | MIC [17]: 2 µg/mL (≈ 5.53 µM) | MIC [18]: 2 µg/mL (≈ 5.53 µM) | MIC [19]: 0.125 µg/mL (≈ 0.346 µM)
